Assays:
Type in all cases: cell-based
[1] = target: T1, Prostaglandin E synthase (Homo sapiens, UniProt O14684); experiment: Inhibition of recombinant human mPGES-1 expressed in CHO cells assessed as reduction in PGE2 formation using PGH2 a substrate preincubated for 10 mins followed by substrate addition measured after 1 min
T1 sequence (O14684 whole entry): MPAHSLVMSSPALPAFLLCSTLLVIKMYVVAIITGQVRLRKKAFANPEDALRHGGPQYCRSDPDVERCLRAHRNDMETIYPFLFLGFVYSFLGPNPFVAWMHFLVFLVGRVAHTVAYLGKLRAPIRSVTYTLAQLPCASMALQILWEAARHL
In short: (§1)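 mPGES-1 enzyme inhibition. % inhibition values are means of two experiments in duplicate. IC50 values were derived from graphs of at least two experiments in duplicate.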

[2] = target: T1, Prostaglandin E synthase; experiment: Inhibition of mPGES-1 in human A549 cells assessed as decrease in IL1beta induced PGE2 release preincubated for 30 mins followed by IL-1beta addition after 16 to 20 hrs by HTRF method
[3] = target: T2, Prostaglandin E synthase (Homo sapiens) (UniProt O14684); experiment: Inhibition of recombinant human mPGES-1 expressed in CHO cells assessed as reduction in PGE2 formation at 1 uM using PGH2 a substrate preincubated for 10 mins followed by substrate addition measured after 1 min relative to control; in short: as §1
T2 sequence (whole entry): T1 sequence (O14684 whole entry)

[4] = target: T2, Prostaglandin E synthase (Homo sapiens); experiment: Inhibition of recombinant human mPGES-1 expressed in CHO cells assessed as reduction in PGE2 formation at 10 uM using PGH2 a substrate preincubated for 10 mins followed by substrate addition measured after 1 min relative to control; in short: as §1

| IC50 [1] [nM] | IC50 [2] [nM] | inhibition [3] [%] | inhibition [4] [%] | Structure (SMILES) |
| --- | --- | --- | --- | --- |
| 3.89 | 1200 | – | – | CC1(C)Oc2cc(C#Cc3cc(C(F)(F)F)ccc3Cl)ccc2-c2nc(-c3c(C#N)cccc3C#N)[nH]c21 |
| 12.7 | 2320 | – | – | CC1(C)Oc2cc(C#Cc3cc(Cl)ccc3Cl)ccc2-c2nc(-c3c(C#N)cccc3C#N)[nH]c21 |
| 710 | – | 68.6 | 92 | CC1(C)Oc2cc(Br)ccc2-c2[nH]c(-c3c(Br)cccc3Br)nc21 |
| – | – | 44.3 | 84.2 | CC1(C)Oc2cc(I)ccc2-c2[nH]c(-c3c(F)cccc3Cl)nc21 |
| 12.3 | 691 | – | – | CC1(C)Oc2cc(C#Cc3c(F)cccc3C(F)(F)F)ccc2-c2[nH]c(-c3c(F)cccc3Cl)nc21 |
| – | – | 56 | 68 | CC1(C)Oc2cc(C(=O)NC3CCCCC3)ccc2-c2nc(-c3c(F)cccc3Cl)[nH]c21 |
| 187 | – | 83.5 | 84.5 | CC1(C)Oc2cc(C(=O)Nc3ccc(Cl)c(F)c3)ccc2-c2[nH]c(-c3c(F)cccc3Cl)nc21 |
| – | – | 75 | 76 | CC1(C)Oc2nc(C#Cc3c(F)cccc3C(F)(F)F)ccc2-c2nc(-c3c(F)cccc3Cl)[nH]c21 |
| – | – | 89 | 98.6 | CC1(C)Oc2cc(-c3nc(C4CC4)no3)ccc2-c2[nH]c(-c3c(F)cccc3Cl)nc21 |
| 11.2 | – | – | – | CC1(C)Oc2cc(C#Cc3c(Cl)cccc3Cl)ccc2-c2nc(-c3c(F)cccc3Cl)[nH]c21 |
| 24.8 | 984 | – | – | CC1(C)Oc2cc(C#Cc3ccccc3)ccc2-c2[nH]c(-c3c(C#N)cccc3C#N)nc21 |
| 81.3 | – | – | – | CC1(C)Oc2cc(C#Cc3ccccc3C(F)(F)F)ccc2-c2nc(-c3c(Cl)cncc3Cl)[nH]c21 |
| 64.7 | – | – | – | CC1(C)Oc2cc(C#Cc3ccccc3Cl)ccc2-c2nc(-c3c(F)cccc3Cl)[nH]c21 |
| 407 | – | – | – | CC1(C)Oc2nc(C#Cc3ccccc3C(F)(F)F)ccc2-c2nc(-c3c(F)cccc3Cl)[nH]c21 |
| 15.6 | 693 | – | – | CC1(C)Oc2cc(C#Cc3ccccc3C(F)(F)F)ccc2-c2[nH]c(-c3c(F)cccc3Cl)nc21 |
| 29.6 | 1250 | – | – | CC1(C)Oc2cc(C#Cc3ccc(F)c(C(F)(F)F)c3)ccc2-c2nc(-c3c(F)cccc3Cl)[nH]c21 |
| 38.2 | – | – | – | CC1(C)Oc2cc(C#Cc3ccc(Cl)cc3)ccc2-c2nc(-c3c(F)cccc3Cl)[nH]c21 |
| 12.7 | 836 | – | – | CC1(C)Oc2cc(C#Cc3c(F)cccc3C(F)(F)F)ccc2-c2nc(-c3c(C#N)cccc3C#N)[nH]c21 |
| 33.1 | – | – | – | CC1(C)Oc2cc(C#Cc3cc(C(F)(F)F)ccc3Cl)ccc2-c2nc(-c3c(Cl)cncc3Cl)[nH]c21 |
| 465 | – | – | – | Cc1cnc(C#Cc2ccc3c(c2)OC(C)(C)c2[nH]c(-c4c(F)cccc4Cl)nc2-3)s1 |
| 31.5 | – | – | – | CC1(C)Oc2cc(C#Cc3cc(F)ccc3C(F)(F)F)ccc2-c2nc(-c3c(Cl)cncc3Cl)[nH]c21 |
| 325 | – | 74 | 89 | CC1(C)Oc2cc(Cl)ccc2-c2[nH]c(-c3c(Br)cccc3Br)nc21 |
| 252 | – | 86.7 | 92.9 | CC1(C)Oc2cc(C(=O)Nc3ccc(C(F)(F)F)cc3)ccc2-c2[nH]c(-c3c(F)cccc3Cl)nc21 |
| 39.2 | – | – | – | CC1(C)Oc2cc(C#Cc3cccc(Cl)c3)ccc2-c2nc(-c3c(F)cccc3Cl)[nH]c21 |

| IC50 [1] [nM] | IC50 [2] [nM] | inhibition [3] [%] | inhibition [4] [%] | Structure (SMILES) |
| --- | --- | --- | --- | --- |
| – | – | 76 | 94.8 | CC1(C)Oc2cc(-c3ccc(Cl)cc3)ccc2-c2[nH]c(-c3c(F)cccc3Cl)nc21 |
| – | – | 52.8 | 67.2 | Cc1csc(NC(=O)c2ccc3c(c2)OC(C)(C)c2nc(-c4c(F)cccc4Cl)[nH]c2-3)n1 |
| – | – | 40.8 | 94.1 | CC1(C)Oc2cc(Br)ccc2-c2[nH]c(-c3c(F)cccc3Cl)nc21 |
| 7.76 | 2830 | – | – | CC1(C)Oc2cc(C#Cc3ccc(Cl)cc3C(F)(F)F)ccc2-c2nc(-c3c(F)cccc3Cl)[nH]c21 |
| 29.3 | – | – | – | CC1(C)Oc2cc(C#Cc3cccc(C(F)(F)F)c3)ccc2-c2nc(-c3c(F)cccc3Cl)[nH]c21 |
| 9.3 | 1420 | – | – | CC1(C)Oc2cc(C#Cc3cc(Cl)ccc3Cl)ccc2-c2[nH]c(-c3c(F)cccc3Cl)nc21 |
| 797 | – | – | – | CC1(C)Oc2cc(C#Cc3cncnc3)ccc2-c2nc(-c3c(F)cccc3Cl)[nH]c21 |
| 191 | – | 81.4 | 83.3 | CC1(C)Oc2cc(-c3ccc(C(F)(F)F)cc3)ccc2-c2[nH]c(-c3c(F)cccc3Cl)nc21 |
| – | – | 70.4 | 83.6 | CC1(C)Oc2cc(C(=O)Nc3cccc(C(F)(F)F)c3)ccc2-c2[nH]c(-c3c(F)cccc3Cl)nc21 |
| 641 | – | – | – | CC1(C)Oc2cc(C#Cc3ccncc3F)ccc2-c2nc(-c3c(F)cccc3Cl)[nH]c21 |
| 170 | – | – | – | CC1(C)Oc2cc(C#Cc3ccccc3C(F)(F)F)ccc2-c2nc(-c3c(F)cncc3Cl)[nH]c21 |
| 73.9 | – | – | – | CC1(C)Oc2cc(C#Cc3ccc(C(F)(F)F)cc3Cl)ccc2-c2nc(-c3c(F)cncc3Cl)[nH]c21 |
| 11.8 | 267 | – | – | CC1(C)Oc2cc(C#Cc3ccccc3OC(F)(F)F)ccc2-c2[nH]c(-c3c(C#N)cccc3C#N)nc21 |
| 61.8 | – | – | – | CC1(C)Oc2cc(C#Cc3ccc(C(F)(F)F)cc3)ccc2-c2[nH]c(-c3c(F)cccc3Cl)nc21 |
| – | – | 65 | 63 | CC1(C)Oc2nc(C#Cc3cc(C(F)(F)F)ccc3Cl)ccc2-c2nc(-c3c(F)cccc3Cl)[nH]c21 |
| 21 | 706 | – | – | CC1(C)Oc2cc(C#Cc3cc(F)ccc3C(F)(F)F)ccc2-c2[nH]c(-c3c(F)cccc3Cl)nc21 |
| – | – | 70.1 | 86.9 | CC1(C)Oc2cc(-c3ccc(OC(F)(F)F)cc3)ccc2-c2[nH]c(-c3c(F)cccc3Cl)nc21 |
| 320 | – | – | – | CC1(C)Oc2cc(C#Cc3ccc(C(F)(F)F)cn3)ccc2-c2nc(-c3c(F)cccc3Cl)[nH]c21 |
| 83 | – | – | – | CC1(C)Oc2cc(C#Cc3ccccc3)ccc2-c2nc(-c3c(F)cccc3Cl)[nH]c21 |
| – | – | 12.2 | 75.5 | CC1(C)Oc2cc(-c3nc4ccccc4[nH]3)ccc2-c2nc(-c3c(F)cccc3Cl)[nH]c21 |
| 19.9 | 578 | – | – | CC1(C)Oc2cc(C#Cc3ccccc3OC(F)(F)F)ccc2-c2[nH]c(-c3c(F)cccc3Cl)nc21 |
| 35.5 | – | – | – | CC1(C)Oc2cc(C#Cc3cccc(Cl)c3Cl)ccc2-c2nc(-c3c(F)cccc3Cl)[nH]c21 |
| 25 | 461 | – | – | CC1(C)Oc2cc(C#Cc3cc(C(F)(F)F)ccc3F)ccc2-c2nc(-c3c(F)cccc3Cl)[nH]c21 |
| 28.2 | – | – | – | CC1(C)Oc2cc(C#Cc3ccc(C(F)(F)F)cc3Cl)ccc2-c2nc(-c3c(F)cccc3Cl)[nH]c21 |

Source: ChEMBL document CHEMBL4028818, “Tricyclic 4,4-dimethyl-3,4-dihydrochromeno[3,4-d]imidazole derivatives as microsomal prostaglandin E2 synthase-1 (mPGES-1) inhibitors: SAR and in vivo efficacy in hyperalgesia pain model” (Bioorg Med Chem Lett, 2017)
